Source: publication PMC12393906 (Molecular Therapy, 2025)
Values belong to the compound of their own block, whether it stands above or below them.

How the values were obtained:
ERO1α [1] = conditions: read-out: IC50 (ERO1α); cited from earlier work
ERO1α [2] = conditions: read-out: KD (ERO1α); cited from earlier work
[3] = tested on: lysine-specific demethylase 1; conditions: cited from earlier work
Mao-A = conditions: read-out: IC50 (Mao-A); cited from earlier work
Recombinant human ERO1α = target: T1, Recombinant human ERO1α (Homo sapiens, UniProt Q96HE7); assay: fluorescence-based ERO1α activity assay; type: biochemical; conditions: 0.01–1 μM FAD
T1 sequence (Q96HE7 24-468): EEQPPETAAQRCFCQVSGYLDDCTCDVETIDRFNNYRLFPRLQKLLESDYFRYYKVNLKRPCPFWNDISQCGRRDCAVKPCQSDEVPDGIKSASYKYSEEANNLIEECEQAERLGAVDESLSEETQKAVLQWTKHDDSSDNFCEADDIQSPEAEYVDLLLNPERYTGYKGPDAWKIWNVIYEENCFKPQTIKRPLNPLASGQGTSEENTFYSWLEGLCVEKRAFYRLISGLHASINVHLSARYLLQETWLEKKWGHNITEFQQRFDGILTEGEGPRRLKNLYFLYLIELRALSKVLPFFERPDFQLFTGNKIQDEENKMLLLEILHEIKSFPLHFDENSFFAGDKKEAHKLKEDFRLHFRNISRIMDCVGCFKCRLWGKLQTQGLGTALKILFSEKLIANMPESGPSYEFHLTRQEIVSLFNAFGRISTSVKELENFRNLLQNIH

C57BL/6 mice [4] = assay: FeCl3-induced carotid arterial thrombosis; type: in vivo, mouse; conditions: iv 5 μg/g BW; 7% or 10% FeCl3
Summary of the method: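 Male and female mice, 8–12 weeks, were anaesthetised with ip ketamine/xylazine. A 2 × 2 mm filter disc carrying 1.2 μL of 7 or 10% FeCl3 was placed on the carotid artery for 2 min. Flow was monitored by Doppler flow meter. TTO was the time from disc removal to stable occlusion (no flow for 5 min).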

C57BL/6 mice [5] = assay: Tail bleeding time and hemoglobin content; type: in vivo, mouse; conditions: iv 5 μg/g BW

Compound: CN(C)c1ccc(/C=C2\Oc3cc(O)ccc3C2=O)cc1 [Compound T151742]
IC50 (ERO1α [1]): 8.7 µM | Kd (ERO1α [2]): 31.4 µM | binding to lysine-specific demethylase 1 [3]: does not bind | IC50 (Mao-A): 1 µM

effect of exogenous FAD on ERO1α activity (Recombinant human ERO1α): significantly increased ERO1α activity
Compound: Cc1cc2nc3c(=O)[nH]c(=O)nc-3n(C[C@H](O)[C@H](O)[C@H](O)COP(=O)(O)OP(=O)(O)OC[C@H]3O[C@@H](n4cnc5c(N)ncnc54)[C@H](O)[C@@H]3O)c2cc1C [FAD, flavin adenine dinucleotide]

tail bleeding times and blood loss (C57BL/6 mice [5]): markedly increased both
Compound: eptifibatide
time to occlusion (TTO) (C57BL/6 mice [4]): significantly prolonged TTO irrespective of the FeCl3 concentration
